pIC50: −log10 of the molar value. Calls of active or inactive are those of the source. No cut-off for these calls is given here.
Columns and labels:
[1] = Dark toxicity in mouse B16F10 cells assessed as cell viability after 48 hrs by cell counting kit-8 based spectrophotometric analysis; set-up: species or system B16-F10; settings: for IC50 at 48 h: mouse, B16F10 cells
In short: (§1)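 CCK-8 dark toxicity. 5×10^3 cells seeded in 10% FBS medium (A375 in DMEM, B16-F10 in RPMI 1640). Exposed to graded compound concentrations for 48 h at 37 °C, kept in the dark. Fresh medium and CCK-8 added for 1.5 h, then absorbance read at 450 nm to give IC50. Ratio is dark IC50 over IC50 under light.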

[2] = (§2) Dark toxicity in human A375 cells assessed as cell viability after 48 hrs by cell counting kit-8 based spectrophotometric analysis; set-up: species or system A-375; settings: human, A375 cells; in short: as §1
[3] = Dark toxicity in mouse B16F10 cells assessed as reduction in cell surviving fraction at 50 to 300 uM after 48 hrs by cell counting kit-8 based spectrophotometric analysis; settings: b16-f10, 48 h
In short: (§3)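 Survival fraction measured in the dark by CCK-8 after 48 h exposure at 37 °C to 300 µM or 50 µM. Cells were in 10% FBS medium (A375 in DMEM, B16-F10 in RPMI 1640). Viability read as absorbance at 450 nm after 1.5 h with CCK-8.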

A-375 [4] = test: Dark toxicity in human A375 cells assessed as reduction in cell surviving fraction at 50 to 300 uM after 48 hrs by cell counting kit-8 based spectrophotometric analysis; settings: a-375, 48 h; in short: as §3
A-375 [5] = test: Phototoxicity in human A375 cells assessed as reduction in cell surviving fraction by irradiation with diode laser at 10 J/cm'2 after 24 hrs by cell counting kit-8 based spectrophotometric analysis; type: functional
In short: (§4)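 Survival fraction after PDT. Cells held 24 h at 2 µM or 0.2 µM, irradiated at 678 nm with 10 J/cm², then cultured another 24 h. Viability measured by CCK-8 at 450 nm.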

[6] = Phototoxicity in mouse B16F10 cells assessed as cell viability after 24 hrs followed by irradiation with diode laser at 10 J/cm'2 measured after 24 hrs by cell counting kit-8 based spectrophotometric analysis; type: functional, B16-F10
In short: (§5)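 Phototoxicity by CCK-8. Cells loaded with a range of compound concentrations for 24 h at 37 °C, irradiated with a 678 nm diode laser at 10 J/cm², then incubated a further 24 h. Viability read as absorbance at 450 nm after 1.5 h with CCK-8.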

[7] = Ratio of IC50 for dark toxicity to IC50 for phototoxicity in human A375 cells; type: cell-based, A-375; settings: for selectivity ratio: A375 cells, read-out: Ratio IC50; in short: as §1
A-375 [8] = test: Phototoxicity in human A375 cells assessed as cell viability after 24 hrs followed by irradiation with diode laser at 10 J/cm'2 measured after 24 hrs by cell counting kit-8 based spectrophotometric analysis; type: functional; in short: as §5
[9] = Ratio of IC50 for dark toxicity to IC50 for phototoxicity in mouse B16F10 cells by cell counting kit-8 based spectrophotometric analysis; set-up: species or system B16-F10; settings: for selectivity ratio: B16F10 cells, read-out: Ratio IC50; in short: as §1
B16-F10 [10] = test: Phototoxicity in mouse B16F10 cells assessed as reduction in cell surviving fraction by irradiation with diode laser at 10 J/cm'2 after 24 hrs by cell counting kit-8 based spectrophotometric analysis; type: functional; in short: as §4
B16-F10 [11] = test: Antitumor activity against B16F10 cells implanted in C57BL/6 mouse assessed as tumor growth inhibition at 2 mg/kg, iv administered for 2 hrs followed by irradiation with laser at 150 J/cm'2 for 10 mins; type: functional, organism-based
In short: (§6)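 B16-F10 cells (2×10^4) inoculated subcutaneously into the right thigh of male C57BL/6 mice aged 6-8 weeks. Mice with tumours 6-8 mm in diameter were used, 5 per group. Irradiation at 678 nm diode laser, 250 mW/cm² for 10 min, 2 h after i.v. dosing. Tumour volume measured by caliper as (W²×L)/2. Survival recorded daily and analysed by Kaplan-Meier with log-rank test.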

B16-F10 [12] = test: Antitumor activity against B16F10 cells implanted in C57BL/6 mouse assessed as survival time at 2 mg/kg, iv administered for 2 hrs followed by irradiation with laser at 150 J/cm'2 for 10 mins (reference value: 13 days); type: functional, organism-based; in short: as §6
[13] = Phototoxicity in mouse B16F10 cells assessed as cell viability after 24 hrs followed by irradiation with diode laser at 10 J/cm'2 measured after 24 hrs by MTT assay; type: functional, cell-based, B16-F10; settings: b16-f10
In short: (§7)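 B16-F10 cells in RPMI 1640 with 10% FBS. Dark arm: compound for 48 h. Light arm: compound for 24 h, then 678 nm diode laser at 10 J/cm², then a further 24 h. Read-out by MTT for 4 h, formazan dissolved in DMSO, absorbance at 490 nm. Ratio is dark IC50 over light IC50.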

A-375 [14] = test: as §2; settings: a-375; in short: as §1
[15] = Dark toxicity in mouse B16F10 cells assessed as cell viability after 48 hrs by MTT assay; type: cell-based, B16-F10; settings: b16-f10; in short: as §7
[16] = Ratio of IC50 for dark toxicity to IC50 for phototoxicity in mouse B16F10 cells by MTT assay; type: cell-based, B16-F10; settings: b16-f10; in short: as §7
[17] = Mus musculus, B16-F10, light or radiation study, 24 h
[18] = Homo sapiens, A-375, light or radiation study, 24 h

## C=Cc1c(C)c2cc3nc(c(C(=O)OC)c4[nH]c(cc5nc(cc1[nH]2)C(C)=C5CC)c(C)c4C(=O)OC)[C@@H](CCC(=O)N[C@@H](CCC(=O)O)C(=O)O)[C@@H]3C
[1]
  IC50 at 48 h: 284 µM
[2]
  IC50 at 48 h: > 300 µM
[3]
  Activity: Non-toxic
A-375 [4]
  Activity: Non-toxic
A-375 [5]
  Activity: Dose-dependent effect
[6]; [17]
  pIC50: 5.91
[7]
  selectivity ratio: > 195
A-375 [8]; [18]
  pIC50: 5.81
[9]
  selectivity ratio: 233
B16-F10 [10]
  Activity: Dose-dependent effect

## CCC1=C(C)c2cc3[nH]c(cc4nc(c(C(=O)OC)c5[nH]c(cc1n2)c(C)c5C(=O)OC)C(CCC(=O)N[C@@H](CCC(=O)O)C(=O)O)=C4C)[C@@]1(C)C3=CC=C(C(=O)OC)[C@H]1C(=O)OC
[1]
  IC50 at 48 h: 224 µM
[2]
  IC50 at 48 h: 286 µM
[6]; [17]
  pIC50: 5.39
[7]
  selectivity ratio: 40.3
A-375 [8]; [18]
  pIC50: 5.15
[9]
  selectivity ratio: 55.3

## VERTEPORFIN [listing 1 of 2 here]
B16-F10 [11]
  TGI: Active
B16-F10 [12]
  MST: 18 days

## VERTEPORFIN [listing 2 of 2 here]
[1]; b16-f10
  pIC50: 4.60
[13]
  pIC50: 5.97
A-375 [14]
  pIC50: 4.44
[15]
  pIC50: 4.60
[6]; b16-f10
  pIC50: 5.92
[7]; a-375
  Ratio IC50: 17.64
A-375 [8]; a-375
  pIC50: 5.69
[16]
  Ratio IC50: 23.39
[9]; b16-f10
  Ratio IC50: 20.77
